In ChEMBL document CHEMBL1123290, “Synthesis, antimalarial activity, and quantitative structure-activity relationships of tebuquine and a series of related 5-[(7-chloro-4-quinolinyl)amino]-3-[(alkylamino)methyl] [1,1'-biphenyl]-2-ols and N omega-oxides” (1986):

What was measured:
Assay type in all cases: functional
Plasmodium berghei [1] = experiment: Antimalarial activity in primary screen
Plasmodium berghei [2] = experiment: Change in mean survival time of Plasmodium berghei infected mice (Mus musculus) on 1.25 mg/kg subcutaneous dose
Plasmodium berghei [3] = experiment: Difference in mean survival time of Plasmodium berghei infected mice (Mus musculus) after 10 mg/kg subcutaneous dose
Plasmodium berghei [4] = experiment: Change in mean survival time for control (average 6.2 days) versus treated mice (Mus musculus) after 160 mg/kg subcutaneous dose
Plasmodium berghei [5] = experiment: Change in mean survival time of Plasmodium berghei infected mice (Mus musculus) after […] subcutaneous dose
Plasmodium berghei [6] = experiment: Change in mean survival time for control (average 6.2 days) versus treated mice (Mus musculus) after 20 mg/kg subcutaneous dose
Plasmodium berghei [7] = experiment: Change in mean survival time for control (average 6.2 days) versus treated mice (Mus musculus) after 320 mg/kg subcutaneous dose
Plasmodium berghei [8] = experiment: Change in mean survival time for control (average 6.2 days) versus treated mice (Mus musculus) after 40 mg/kg subcutaneous dose
Plasmodium berghei [9] = experiment: Change in mean survival time of Plasmodium berghei infected mice (Mus musculus) after 5 mg/kg subcutaneous dose
Plasmodium berghei [10] = experiment: Change in mean survival time in control (average 6.2 days) versus treated mice (Mus musculus) after 80 mg/kg subcutaneous dose
Plasmodium berghei [11] = experiment: (§1) Change in mean survival time for control (average 6.2 days) versus treated mice (Mus musculus) 72 hrs after […] subcutaneous dose
Plasmodium berghei [12] = experiment: Antimalarial activity as 60-day survivors in Plasmodium berghei infected mice (Mus musculus) after single 160mg/kg subcutaneous dose 72 hr post infection
How it was run: (§2)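 Mice were infected with a normal drug-sensitive Plasmodium berghei strain. At 72 h postinfection each received one subcutaneous dose of compound dissolved or suspended in peanut oil, in five-mouse groups per dose. The read-out was the number of mice alive at 60 days postinfection, which were scored as cured.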

Plasmodium berghei [13] = experiment: Antimalarial activity as 60-day survivors in infected mice (Mus musculus) after single 320mg/kg subcutaneous dose 72 hr post infection; how it was run: as §2
Mus musculus [14] = experiment: Antimalarial activity, administered as a single subcutaneous dose of 640 mg/kg, 72 hrs post infection measured as number of mice (Mus musculus) surviving at 60 days post infection; how it was run: as §2
Mus musculus [15] = experiment: Antimalarial activity, administered as a single subcutaneous dose of 80 mg/kg, 72 hrs post infection measured as number of mice (Mus musculus) surviving at 60 days post infection; how it was run: as §2
Plasmodium berghei [16] = experiment: Change in mean survival time for control (average 6.2 days) versus treated mice (Mus musculus) 72 hrs after 5 mg/kg subcutaneous dose
Plasmodium berghei [17] = experiment: Change in mean survival time for control (average 6.2 days) versus treated mice (Mus musculus) 72 hrs after 640 mg/kg subcutaneous dose
Plasmodium berghei [18] = experiment: Change in mean survival time for control (average of 6.2 days) versus treated mice (Mus musculus) 72 hrs after 80 mg/kg subcutaneous dose
Plasmodium berghei [19] = experiment: as §1; remark: listed apart in the source
Plasmodium berghei [20] = experiment: Change in mean survival time for control (average 6.2 days) versus treated mice (Mus musculus) 72 hrs after 10 mg/kg subcutaneous dose
Plasmodium berghei [21] = experiment: Change in mean survival time for control (average 6.2 days) versus treated mice (Mus musculus) 72 hrs after 160 mg/kg subcutaneous dose
Plasmodium berghei [22] = experiment: Change in mean survival time for control (average 6.2 days) versus treated mice (Mus musculus) 72 hrs after […] subcutaneous dose
Plasmodium berghei [23] = experiment: Change in mean survival time for control (average 6.2 days) versus treated mice (Mus musculus) 72 hrs after 20 mg/kg subcutaneous dose
Plasmodium berghei [24] = experiment: Change in mean survival time for control (average 6.2 days) versus treated mice (Mus musculus) 72 hrs after 320 mg/kg subcutaneous dose
Plasmodium berghei [25] = experiment: Difference in mean survival time in mice (Mus musculus) (control = 6.2 days) after single 40mg/kg subcutaneous dose 72hr post infection
Mus musculus [26] = experiment: Antimalarial activity of compound administered as a single subcutaneous dose of 10mg/kg, 72 hrs post infection measured as number of mice (Mus musculus) surviving at 60 days post infection; how it was run: as §2
Plasmodium berghei [27] = experiment: Antimalarial activity as 60-day survivors in infected mice (Mus musculus) after single 20 mg/kg subcutaneous dose 72hr post infection; how it was run: as §2
Mus musculus [28] = experiment: Antimalarial activity, administered as a single subcutaneous dose of 40 mg/kg, 72 hrs post infection measured as number of mice (Mus musculus) surviving at 60 days post infection; how it was run: as §2

Compound	ED30 (Plasmodium berghei [1]) [mg/kg]	Delta MST (Plasmodium berghei [2]) [days]	Delta MST (Plasmodium berghei [3]) [days]	Delta MST (Plasmodium berghei [4])	Delta MST (Plasmodium berghei [5]) [days]	Delta MST (Plasmodium berghei [6]) [days]	Delta MST (Plasmodium berghei [7]) [days]	Delta MST (Plasmodium berghei [8]) [days]	Delta MST (Plasmodium berghei [9]) [days]	Delta MST (Plasmodium berghei [10]) [days]	Delta MST (Plasmodium berghei [11]) [days]	No. of mice cured (Plasmodium berghei [12])	No. of mice cured (Plasmodium berghei [13])	No. of mice cured (Mus musculus [14])	No. of mice cured (Mus musculus [15])	Delta MST (Plasmodium berghei [16]) [days]	Delta MST (Plasmodium berghei [19]) [days]	Delta MST (Plasmodium berghei [20]) [days]	Delta MST (Plasmodium berghei [22]) [days]	No. of mice cured (Mus musculus [28])	also measured
CCN(CC)Cc1cc(Nc2cc[n+]([O-])c3cc(Cl)ccc23)cc(-c2ccc(SC)cc2)c1O	158	0.1	2.1	19.9 days	0.5	6.5	18.6	10.3	1.5	9.4	27.3	1	4	2	1	–	–	–	–	–	–
CC(C)(C)NCc1cc(Nc2ccnc3cc(Cl)ccc23)cc(-c2ccc(F)cc2)c1O	–	–	–	–	–	–	–	–	–	–	–	1	–	–	1	8.9	1.7	16.5	7.5	3	Delta MST (Plasmodium berghei [17]): 14.4 days; Delta MST (Plasmodium berghei [18]): 12.4 days; Delta MST (Plasmodium berghei [21]): 11.9 days; Delta MST (Plasmodium berghei [23]): 18 days; Delta MST (Plasmodium berghei [24]): 16.6 days; Delta MST (Plasmodium berghei [25]): 15.2 days; No. of mice cured (Mus musculus [26]): 1; No. of mice cured (Plasmodium berghei [27]): 1
CCN(CC)Cc1cc(Nc2cc[n+]([O-])c3cc(Cl)ccc23)cc(-c2ccccc2F)c1O	48.4	-0.1	6.1	20.1 days	-0.1	12.2	31.9	17.1	1.5	15.6	35.6	3	2	4	–	–	–	–	–	1	–
CC(C)(C)NCc1cc(Nc2cc[n+]([O-])c3cc(Cl)ccc23)cc(-c2ccccc2)c1O	–	-0.3	12.5	23.2 days	-0.1	21	14.5	21	4.5	15.5	14	2	3	3	1	–	–	–	–	1	No. of mice cured (Plasmodium berghei [27]): 1
CCN(CC)Cc1cc(Nc2cc[n+]([O-])c3cc(Cl)ccc23)cc(-c2ccccc2)c1O	26.3	0.3	7.7	–	0.3	17.4	24.9	29.6	5.1	19.9	23.9	5	3	3	2	–	–	–	–	–	–
CCN(CC)Cc1cc(Nc2cc[n+]([O-])c3cc(Cl)ccc23)cc(-c2ccccc2Cl)c1O	27.4	-0.2	8	33.4 days	-0.2	19.2	41.9	25.8	6.4	34.9	–	3	3	5	2	–	–	–	–	1	–
CCN(CC)Cc1cc(Nc2ccnc3cc(Cl)ccc23)cc(-c2ccccc2)c1O	10.4	–	–	–	–	–	–	–	–	–	–	5	5	5	5	0.7	0.3	11.9	0.3	5	No. of mice cured (Mus musculus [26]): 2; No. of mice cured (Plasmodium berghei [27]): 5
CCN(CC)Cc1cc(Nc2cc[n+]([O-])c3cc(Cl)ccc23)cc(-c2ccc(F)cc2)c1O	19.7	0.5	10.5	–	2.1	14.1	8.6	21.7	5.1	23.6	15	5	4	–	4	–	–	–	–	2	–
CCN(CC)Cc1cc(Nc2cc[n+]([O-])c3cc(Cl)ccc23)cc(-c2cccc(Cl)c2)c1O	27.4	0.3	9.7	28.9 days	0.7	16.5	21.9	25.9	2.1	25.6	16.4	4	4	3	2	–	–	–	–	2	–
CC(C)(C)NCc1cc(Nc2ccnc3cc(Cl)ccc23)cc(-c2ccc(C(F)(F)F)cc2)c1O	–	–	–	–	–	–	–	–	–	–	–	–	–	3	–	11.8	0.2	10.4	3.4	2	Delta MST (Plasmodium berghei [17]): 11.7 days; Delta MST (Plasmodium berghei [18]): 10.7 days; Delta MST (Plasmodium berghei [21]): 9.1 days; Delta MST (Plasmodium berghei [23]): 21.2 days; Delta MST (Plasmodium berghei [24]): 12.1 days; Delta MST (Plasmodium berghei [25]): 14.9 days; No. of mice cured (Mus musculus [26]): 1
CC(C)(C)NCc1cc(Nc2cc[n+]([O-])c3cc(Cl)ccc23)cc(-c2ccc(Cl)c(Cl)c2)c1O	–	-0.3	2.9	25.9 days	-0.1	5.9	25.9	8.9	0.5	23.2	–	1	3	2	1	–	–	–	–	–	–
CCN(CC)Cc1cc(Nc2ccnc3cc(Cl)ccc23)cc(-c2c(F)c(F)c(F)c(F)c2F)c1O	7.4	–	–	–	–	–	–	–	–	–	–	4	5	5	5	12.9	3.5	18.8	7.9	4	Delta MST (Plasmodium berghei [21]): 47 days; Delta MST (Plasmodium berghei [23]): 18.8 days; Delta MST (Plasmodium berghei [25]): 20.5 days; No. of mice cured (Mus musculus [26]): 2; No. of mice cured (Plasmodium berghei [27]): 1
CCCCN(CCCC)Cc1cc(Nc2cc[n+]([O-])c3cc(Cl)ccc23)cc(-c2ccc(Cl)cc2)c1O	–	0.4	-0.2	12	-0.2	3.2	21.2	2.2	0.4	8	31.7	–	–	1	–	–	0.4	–	–	–	–
CCN(CC)Cc1cc(Nc2ccnc3cc(Cl)ccc23)cc(-c2ccc(Cl)cc2)c1O [TEBAQUINE]	–	–	–	–	–	–	–	–	–	–	–	4	2	1	5	20.7	0.1	30.2	0.1	5	Delta MST (Plasmodium berghei [17]): 11.9 days; Delta MST (Plasmodium berghei [21]): 11.9 days; Delta MST (Plasmodium berghei [23]): 33.7 days; Delta MST (Plasmodium berghei [24]): 11.2 days; No. of mice cured (Mus musculus [26]): 1; No. of mice cured (Plasmodium berghei [27]): 1
